The values that follow come from ChEMBL document CHEMBL3352721, “Identification, optimization, and pharmacology of acylurea GHS-R1a inverse agonists” (J Med Chem, 2014).

Active and inactive are the calls of the source. The calls are words filed in the database; no cut-off is given here. Where only a bound is given, the exact number is not on record here.

Data set [1] is described as follows: Lipophilicity, logD of the compound. The note with it: octanol/water. In kind it is physicochemical.
Data set [2] can be described thus: Cmax in CD1 mouse at 1.3 mg/kg, po. To be noted: in vivo. The arrangement: dose 1.3 mg/kg, route oral. In kind it is ADME, organism-based. The method, boiled down:
(§1)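 Oral gavage in male HW rats, beagle dogs or CD-1 mice, vehicle Pluronic F127 in water. EDTA plasma was collected over 24 h and quantified by LC/MS/MS after acetonitrile precipitation. Cmax and bioavailability were obtained by non-compartmental analysis against IV data.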

Data set [3] in a line: Oral bioavailability in Han-Wistar rat at 2 mg/kg. The class given is ADME, organism-based. To be noted: Han-Wistar, in vivo. The method, boiled down: as §1
A short description of data set [4]: Clearance in beagle dog at 2 mg/kg, iv. The note with it: in vivo. On the set-up: dose 2 mg/kg, route intravenous. The class given is ADME, organism-based, Canis lupus familiaris. An outline of the steps: (§2)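 Male HW rats, beagle dogs or CD-1 mice received an IV bolus in 5% DMSO/95% hydroxypropyl-β-cyclodextrin (30% w/v). EDTA plasma was sampled over 24 h and assayed by LC/MS/MS after acetonitrile protein precipitation. CL and Vss were obtained by non-compartmental analysis.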

A short description of data set [5]: Cmax in beagle dog at 2 mg/kg, po. In kind it is ADME, organism-based, Canis lupus familiaris. On the set-up: dose 2 mg/kg, route oral. To be noted: in vivo. The method, boiled down: as §1
Data set [6] can be described thus: Clearance in CD1 mouse at 2 mg/kg, iv. In kind it is ADME, organism-based. The arrangement: dose 2 mg/kg, route intravenous. The note with it: in vivo. An outline of the steps: as §2
The nature of data set [7]: Unbound fraction in Han-Wistar rat plasma. In kind it is ADME, cell-free.
The nature of data set [8]: Volume of distribution at steady state in CD1 mouse at 2 mg/kg, iv. The note with it: in vivo, read-out: Vdss. In kind it is ADME, organism-based. On the set-up: dose 2 mg/kg, route intravenous. The method, boiled down:
as §2

Data set [9] can be described thus: Cmax in Han-Wistar rat at 2 mg/kg, po. On the set-up: dose 2 mg/kg, route oral. To be noted: in vivo. In kind it is ADME, organism-based. The method, boiled down:
as §1

Data set [10] is described as follows: Volume of distribution at steady state in beagle dog at 2 mg/kg, iv. The class given is ADME, organism-based, Canis lupus familiaris. On the set-up: dose 2 mg/kg, route intravenous. To be noted: in vivo, read-out: Vdss. The method, boiled down:
as §2

Data set [11] in a line: Clearance in Han-Wistar rat at 2 mg/kg, iv. The class given is ADME, organism-based. The arrangement: dose 2 mg/kg, route intravenous. To be noted: in vivo. The method, boiled down:
as §2

Data set [12] is described as follows: Oral bioavailability in beagle dog at 2 mg/kg. The class given is ADME, organism-based, Canis lupus familiaris. The note with it: in vivo. An outline of the steps: as §1
Data set [13] is described as follows: Displacement of [125I]human ghrelin from mouse GHS-R1a expressed in HEK cell membranes after 60 mins by gamma counting method. To be noted: hek293. An outline of the steps: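 HEK cell membranes stably overexpressing mouse or rat GHS-R1a (4 µg/well) incubated 60 min at rt with 20 pM [125I]human ghrelin and competing compound. Buffer: 50 mM Tris-HCl, 5 mM MgCl2, 0.01% BSA, pH 7.4, plus 10 µM methyl arachidonyl fluorophosphonate. Stopped by filtration over PEI-soaked GF/C filters with ice-cold washes, then gamma counting. IC50 is the mean of ≥2 independent determinations.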
(Loss of bound radioactivity is the signal in a displacement assay; it reports binding, not function.)

Data set [14] can be described thus: Volume of distribution at steady state in Han-Wistar rat at 2 mg/kg, iv. In kind it is ADME, organism-based. The arrangement: dose 2 mg/kg, route intravenous. To be noted: in vivo, read-out: Vdss. An outline of the steps: as §2
The test system of data set [15] is MDR1. Description: Apparent permeability in MDCK cells expressing MDR1 at 10 uM assessed as apical to basolateral side transport. In kind it is ADME, cell-based, Canis lupus familiaris. The note with it: dog. The method, boiled down: (§3)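 MDCK-MDR1 monolayers incubated with compound at 10 µM; permeability measured in both A→B and B→A directions, giving Papp A-B (x10^6 cm/s) and the efflux ratio.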

For data set [16], the system named is Mus musculus. Description: Reduction in free feeding level in po dosed C57Bl6j mouse free feeding model measured during 2 to 6 hrs. The class given is functional, organism-based. The method, boiled down:
(§4)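 Male mice (C57Bl6j, GHSr1-/- or wild-type littermates) were acclimatized 3 weeks to reversed light-dark, then individually housed 7 days and grouped (n=10-12) by baseline intake and body weight. Suspensions in 1% Pluronic F127 or vehicle were gavaged at 10 mL/kg about 1 h before dark onset. Pre-weighed food was reweighed at 2, 4, 6 and 24 h.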

The subject of data set [17] is Mus musculus. Put plainly: Reduction in free feeding level in po dosed C57Bl6j mouse free feeding model measured during 0 to 2 hrs. The class given is functional, organism-based. The method, boiled down: as §4
For data set [18], the system named is Mus musculus. Description: Reduction in free feeding level in po dosed C57Bl6j mouse free feeding model measured over 24 hrs period. The class given is functional, organism-based. The method, boiled down: as §4
Data set [19] in a line: Oral bioavailability in CD1 mouse at 1.3 mg/kg. In kind it is ADME, organism-based. To be noted: in vivo. The method, boiled down: as §1
The target in data set [20] is Growth hormone secretagogue receptor type 1 (Rattus norvegicus) (UniProt O08725). Description: Displacement of [125I]human ghrelin from rat GHS-R1a expressed in HEK cell membranes after 60 mins by gamma counting method. To be noted: hek293.
Chain of Growth hormone secretagogue receptor type 1 (Rattus norvegicus) (O08725 whole entry, looked up): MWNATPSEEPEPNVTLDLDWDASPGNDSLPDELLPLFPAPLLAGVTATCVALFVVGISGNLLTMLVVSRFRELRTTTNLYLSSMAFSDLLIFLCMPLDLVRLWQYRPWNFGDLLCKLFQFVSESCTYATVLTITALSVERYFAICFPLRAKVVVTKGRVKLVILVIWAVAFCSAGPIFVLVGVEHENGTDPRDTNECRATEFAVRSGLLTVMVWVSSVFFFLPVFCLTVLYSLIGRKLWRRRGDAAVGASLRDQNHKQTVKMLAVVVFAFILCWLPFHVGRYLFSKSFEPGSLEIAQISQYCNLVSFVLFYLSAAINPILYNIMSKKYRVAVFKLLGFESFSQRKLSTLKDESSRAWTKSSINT
Data set [21] in a line: Cmax in Han-Wistar rat at 2 mg/kg, po by LC-MS/MS method. The class given is ADME, organism-based. The arrangement: dose 2 mg/kg, route oral. The note with it: in vivo. An outline of the steps:
as §1

Data set [22] can be described thus: Unbound fraction in beagle dog plasma. In kind it is ADME, cell-free, Canis lupus familiaris.
Data set [23] is described as follows: Unbound fraction in CD1 mouse plasma. The class given is ADME, cell-free.
The nature of data set [24]: Ratio of drug level in homogenized brain to plasma in Han-Wistar rat measured 1 hr after iv bolus then iv infusion by LC-MS/MS method. In kind it is ADME, organism-based. The note with it: read-out: BPR. An outline of the steps: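 Brain:plasma ratio in homogenized brain 1 h after IV bolus followed by IV infusion. The free ratio used free fractions measured in plasma and brain (brain slice method or brain homogenate).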

Data set [25] in a line: Ratio of free drug level in homogenized brain to plasma in CD1 mouse measured 6 hrs after oral dosing by LC-MS/MS method. The class given is ADME. The method, boiled down:
(§5)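 CD-1 mice dosed PO in 1% Pluronic F127. Drug was measured in homogenized brain and in plasma 6 h after dosing and expressed as a brain:plasma ratio. The free ratio used free fraction measured in mouse plasma and rat brain (brain slice or brain homogenate).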

A short description of data set [26]: Cmax in CD1 mouse at 2 mg/kg, po by LC-MS/MS method. The class given is ADME, organism-based. The arrangement: dose 2 mg/kg, route oral. To be noted: in vivo. An outline of the steps:
as §1

Data set [27] deals with Growth hormone secretagogue receptor type 1 (Homo sapiens, UniProt Q92847). Description: Displacement of [125I]human ghrelin from human GHS-R1a expressed in HEK cell membranes after 60 mins by gamma counting method. On the set-up: species or system HEK293.
Chain of Growth hormone secretagogue receptor type 1 (Q92847 whole entry): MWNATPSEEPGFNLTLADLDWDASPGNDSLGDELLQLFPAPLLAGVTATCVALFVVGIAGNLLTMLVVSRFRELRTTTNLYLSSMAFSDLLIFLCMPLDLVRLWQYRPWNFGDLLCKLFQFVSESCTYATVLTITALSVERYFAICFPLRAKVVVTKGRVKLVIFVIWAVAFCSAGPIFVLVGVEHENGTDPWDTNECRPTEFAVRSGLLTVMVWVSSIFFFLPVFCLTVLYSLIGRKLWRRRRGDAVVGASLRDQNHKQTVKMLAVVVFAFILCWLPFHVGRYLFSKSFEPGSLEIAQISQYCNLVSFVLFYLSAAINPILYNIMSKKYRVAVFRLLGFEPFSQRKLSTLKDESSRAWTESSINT
The nature of data set [28]: Ratio of drug level in homogenized brain to plasma in CD1 mouse at 2 mg/kg, po measured after 6 hrs by LC-MS/MS method. In kind it is ADME, organism-based. The arrangement: dose 2 mg/kg, route oral. The note with it: read-out: BPR. An outline of the steps:
as §5

Data set [29] relates to MDR1. Put plainly: Efflux ratio in MDCK cells expressing MDR1 at 10 uM. The class given is ADME, cell-based, Canis lupus familiaris. To be noted: dog. The method, boiled down:
as §3

As usually defined, the logD is lipophilicity at a set pH, counting ionised and neutral species. Read a high logD as a more lipophilic compound. The Cmax is the highest concentration seen after dosing. The bioavailability is dose-corrected exposure relative to a reference, in per cent. A word on the clearance: it is a measure of how efficiently the substance is removed, as volume per time. Low values mean inefficient removal, high ones efficient removal. In general, fraction unbound refers to free concentration divided by total concentration. Usually IC50 stands for the point on the concentration scale where inhibition reaches its midpoint. Read a high IC50 as weaker potency in that assay. As a reminder, the Papp A→B is how fast a substance crosses the layer from the apical side. In [1], `CN1CCN(CCCS(=O)(=O)c2ccc3nc(NC(=O)NC(=O)c4cc(N5CCOCC5)ccc4Cl)sc3c2)CC1` displayed a logD of 1.7. Also, the Cmax in [2] amounted to 1300 nM; in data set [5], 11000 nM; in [9], 580 nM; in [21], 1200 nM. In addition, the values for the bioavailability in data set [3], in [12] and in data set [19] were 30%, 87% and 50%, respectively. Besides, the clearance was 0.69 mL/min/kg in data set [4], 2.9 mL/min/kg in data set [6] and 2.6 mL/min/kg in data set [11]. Moreover, the figures for the fraction unbound in data set [7], in data set [22] and in data set [23] were 0.0035, 0.0078 and 0.006, respectively. In addition, the Vd in data set [8] amounted to 0.8 L/kg; in data set [10], 0.3 L/kg; in [14], 0.9 L/kg. The IC50 was found to be 1.1 nM in [13] and 3.4 nM in data set [20]. Further, the Papp A→B at 10 µM with MDR1 [15] worked out at 0.53 ×10⁻⁶ cm/s. In addition, the result in the data set on Mus musculus [16] and with Mus musculus [18] was inactive. In addition, in the data set with Mus musculus [17], the result was Active. In addition, the Kp at 1 h in data set [24] is < 0.03.
By efflux ratio is commonly meant a quotient of directional permeabilities that is used to spot active efflux. In turn, `Cc1ccnn1-c1ccc(Cl)c(C(=O)NC(=O)Nc2nc3ccc(S(=O)(=O)C4CCN(C)CC4)cc3s2)c1` returned a logD in data set [1] of 2.6. Also, in [25], the Kp uu at 6 h was 0.61. The compound also yielded a Cmax in data set [26] of 640 nM. Moreover, the Papp A→B at 10 µM in the data set on MDR1 [15] was determined as 1.1 ×10⁻⁶ cm/s. Moreover, in [27], the IC50 was 33 nM. Also, the Kp at 6 h in data set [28] amounted to 0.9. Moreover, in the data set on MDR1 [29], the efflux ratio at 10 µM came to 15.
